Screening results: PubChem BioAssay, Sanford-Burnham Center for Chemical Genomics
Shown are actives, neighbours in structure and some others; about 3.9% of the full set was active somewhere.
TIM10 inh – growth inhibitors of isogenic TIM10 control yeast, primary screen, counter-screen for tim10-1 yeast inhibitor project, luminescence, uHTS; AID 463195, 2010; hit rate 1.4% among 330,000; inhibition, % at 10 µM; S. cerevisiae TIM10 strain growth, BacTiter-Glo luminescence, 24 h;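 active = inhibition of 40% or more at the single tested concentration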;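 also: wild-type TIM10 isogenic control strain grown at permissive 25 °C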
XBP1 UPR activ – activators of adaptive XBP1 UPR arm, primary screen, cell-based, CHO-XBP1 luciferase reporter, luminescence, uHTS | activation, % at 20 µM | IRE1-XBP1 UPR activation; percent of tunicamycin response, DMSO as zero | hit rate 0.33% among 330,000 | AID 463104, 2010;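 active = versus positive control, 20 µM dose yields 30% or more activation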;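 also: 100% = tunicamycin at 10 µg/mL and 0% = DMSO only wells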
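Material: IRE1-XBP1 luciferase reporter CHO line / Quantity: one thousand reporter cells per well / Buffer or medium: F12 with 10% serum / Compound: 20 µM single concentration, DMSO 1% / Times: 6 h treatment, 37 °C / Detection: Steady-Glo luciferase glow luminescence, 10 min after reagent addition / Benchmarks: tunicamycin high, DMSO low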
tim23-1 inh – growth inhibitors of tim23-1 mutant yeast, primary screen, luminescence, uHTS; S. cerevisiae tim23-1 growth, BacTiter-Glo luminescence, 24 h; inhibition, % at 20 µM; hit rate 1.3% among 330,000;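 active = growth inhibition of the mutant yeast at or above 50%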;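 also: temperature-sensitive mutant grown at 25 °C; plate controls were DMSO-treated mutant yeast for no effect and medium wells lacking yeast for full effect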
tim10-1 inh – growth inhibitors of tim10-1 mutant yeast, primary screen, luminescence, uHTS; AID 463190, 2010; hit rate 2.2% among 330,000; S. cerevisiae tim10-1 ts strain growth, BacTiter-Glo, 24 h; inhibition, % at 20 µM;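 active = inhibition of at least 40%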;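 also: mutant grown at 25 °C; 0% = DMSO wells with yeast and 100% = wells holding no yeast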
CHOP UPR activ – activators of apoptotic CHOP UPR arm, primary screen, cell-based, CHO-CHOP luciferase reporter, luminescence, uHTS | UPR activation; percent of tunicamycin response over DMSO baseline | activation, % at 10 µM | AID 449763, 2010 | hit rate 0.34% among 330,000;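 active = at 10 µM dose, activation of 40% or more, normalized to positive control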;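 also: 100% = tunicamycin at 10 µg/mL and 0% = DMSO alone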
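Dosing – one dose, 10 µM in 0.5% DMSO · System – CHO-CHOP cells, stable luciferase reporter of PERK-eIF2a-CHOP signalling · Input – 500 cells/well · Control set – tunicamycin 10 µg/mL final as positive, DMSO-only wells as negative · Timing – 6 h compound treatment, 37 °C · Measure – % activation vs tunicamycin · Technique – luminescence read with Steady-Glo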
* hit, by the source's call.

SMILES	TIM10 inh	XBP1 UPR activ	tim23-1 inh	tim10-1 inh	CHOP UPR activ
CC(Cc1ccccc1)NC(=O)CCCN1C(=O)c2ccccc2C1=O (configuration not stated)	14	-8	9	5	1
CC(C)(C)c1ccc(/C=C/C(=O)Nc2ccncc2)cc1	31	5	41	32	9
COc1ccccc1C(=O)NC(=O)COC(=O)C1CC1C (configuration not stated)	1	0	3	4	5
CC(=O)Nc1ccc(NC(=O)c2nc(S(=O)(=O)Cc3ccccc3)ncc2Cl)cc1	5	-10	12	0	-10
N#Cc1ccccc1OCC(=O)N1CCN(C(=O)c2ccco2)CC1	9	-2	11	17	2
CCn1cc(/C=C(\NC(=O)c2ccccc2F)C(=O)NCCCn2ccnc2)c2ccccc21	-1	-5	11	14	1
Cc1ccc(C)c(NC(=S)NC(NC(=O)Cc2cccc3ccccc23)C(Cl)(Cl)Cl)c1 (configuration not stated)	-19	47*	-10	-14	52*
CCN1C(=O)/C(=C\N(C)C)c2ccccc21	2	3	-1	14	0
CCN(CC)C(=O)Cn1cc(S(=O)(=O)CC(=O)Nc2ccc(C(N)=O)cc2)c2ccccc21	-1	-2	-12	9	-3
Cc1ccc(/C=C2/Sc3ccc(C(=O)N4CCN(c5ccccn5)CC4)cc3NC2=O)cc1	3	5	11	21	1
CCCc1nn2c(=O)cc(CSCC(=O)Nc3cccc(OC)c3)nc2s1	4	1	5	-11	-1
CCOC(=O)C1=C(C)NC(C)=C(C(=O)OCC)C1c1ccccc1/C=C/C(=O)OC(C)(C)C	16	39*	32	26	7
COc1ccc(C(=O)CCC(=O)N2CCN(c3ccc([N+](=O)[O-])cc3)CC2)cc1	10	-1	-8	14	2
CC(=O)NCc1ccc(C(=O)CN2C(=O)NC3(CCCCC3C)C2=O)s1 (configuration not stated)	-8	0	7	-14	-1
COc1ccc(Nc2ncnc3ccccc23)c(OC)c1	15	-1	8	0	1
CN(C)C(=C(C#N)C#N)N1CCN(c2ccc(Cl)cc2)CC1	-2	-3	1	9	1
COc1cc(NS(=O)(=O)c2ccc(C)cc2)c2ncccc2c1	10	-4	21	23	111*
Fc1ccccc1/C=N/Nc1nc(-c2ccccn2)nc2ccccc12	21	5	5	20	168*
Cc1cccc(/C=N/NC(=O)c2ccc(NC(=O)c3ccc(F)cc3)cc2)n1	5	4	-11	-21	2
CC(=O)c1sc(NC(=O)CSC(C)C(=O)Nc2cc(C)on2)nc1-c1ccccc1 (configuration not stated)	0	1	15	11	2
COc1ccccc1NC(=O)Nc1ccncc1	-5	-5	-6	-6	0
NC(=O)c1ccc(NC(=O)CSc2nc3ccccc3c(=O)n2CCCN2CCOCC2)cc1	-4	2	1	-3	0
CCN(CCNC(=O)C1CCN(Cc2nc(-c3ccc(Cl)cc3)oc2C)CC1)c1ccccc1	23	19	3	10	2
O=C1COc2ccc(C(=O)COC(=O)c3sc4ccccc4c3Cl)cc2N1	0	47*	-11	-10	-2
COc1ccccc1Nc1nc(-c2sc(NC(=O)c3ccc([N+](=O)[O-])cc3)nc2C)cs1	10	32*	13	17	3
SMILES	TIM10 inh	XBP1 UPR activ	tim23-1 inh	tim10-1 inh	CHOP UPR activ
Cc1onc(-c2ccccc2)c1CNS(=O)(=O)c1cccc(Br)c1	28	2	29	24	1
O=C(N/N=C/c1cc([N+](=O)[O-])ccc1O)c1ccc(COc2ccc3c(c2)CCC3)o1	0	33*	18	0	21
Cc1oc(-c2ccccc2F)nc1CSCC(=O)NC1CC1	1	-5	-2	3	5
CCN(Cc1ccccc1)C(=O)c1c(-c2ccccc2Cl)noc1C	5	-3	31	8	-1
COc1ccc(N2CC(O)=C(c3nc(-c4ccc(Br)cc4)cs3)C2=N)cc1	-41	58*	-28	-50	15
C#CCOCCOCCOCCNc1nc(N2CCN(C(=O)CCCCCCCCCCNC(=O)[C@H]([C@@H](C)CC)n3cc(CCCCCN)nn3)CC2)nc(N2CCN(C(=O)CCCCCCCCCCNC(=O)[C@@H]([C@H](C)CC)n3cc(CCCCCN)nn3)CC2)n1	7	32*	34	12	9
COCC(=O)N1CCC(Oc2ccc(C(=O)NC(C)c3nccs3)cc2)CC1 (configuration not stated)	9	-3	-10	-9	0
O=C(NCCC1=CCCCC1)c1cnsn1	2	0	6	12	4
COC(=O)C1=C(C(=O)OC)[C@@H]2Nc3ccccc3[C@@]23C[C@@H](C(=O)OC)N(C(=O)NC2CCCCC2)C3=N1	11	0	6	0	-1
CCCC(=O)N(C1CC(C)C(C#N)(C#N)C1(C#N)C#N)N(C)C (configuration not stated)	11	-10	9	15	-7
COc1ccc(N2CC(O)=C(c3nc(-c4ccc(Cl)cc4)cs3)C2=N)cc1	-33	85*	-29	-50	19
COc1ccc(NC(=O)CNC(=O)c2nn(-c3ccc(OC)cc3OC)c(=O)c3ccccc23)c(OC)c1	8	-5	9	-15	0
Cc1ccc(S(=O)(=O)N(Cc2ccccc2)c2ccccc2C(=O)Nc2ccccc2C(=O)NCc2ccco2)cc1	11	1	32	26	-2
O=c1c2c3nc4ccccc4nc3n(-c3ccc4c(c3)OCCO4)c2ncn1C1CCCC1	8	10	-6	28	77*
